Results gathered from unrelated publications.
Compare with care: the assays were run in different laboratories.
Cell line: HeLa
Read-out: cell growth or viability

CNc1ccc(S(=O)(=O)Nc2ccc(OC)nc2)cc1 gave an IC50 of over 100 µM (XTT; 72 h).
The CC50 of COC(=O)CNC(=O)C(=O)OC is reported as over 1000 µM.
With CC(=O)O[C@H]1C(=O)[C@@]2(C)[C@H]([C@H](OC(=O)c3ccccc3)[C@]3(O)C[C@H](OC(=O)[C@H](O)[C@@H](NC(=O)c4ccccc4)c4ccccc4)C(C)=C1C3(C)C)[C@]1(OC(C)=O)CO[C@@H]1C[C@@H]2O the IC50 was 4.8 µM (MTT; 48 h).
For Cc1ccn2c(C(=O)N3CCN(Cc4cn(-c5ccc(F)c(Cl)c5)nn4)CC3)c(C)nc2c1, the CC50 was over 100 µM (resazurin).
The CC50 of CCOP(=O)(OCC)[C@@H]1C[C@H](n2cc(-c3nccn3C)nn2)ON1C is reported as over 250 µM (72 h).
The CC50 of Cc1ccc(-n2cc(CN3CCN(C(=O)c4c(C)nc5ccc(Cl)cn45)CC3)nn2)cc1C is reported as over 100 µM (resazurin).
CCOP(=O)(OCC)[C@@H]1C[C@H](n2cc(Cn3cnc4c(N)ncnc43)nn2)ON1C (relative stereo) has a CC50 of at least 250 µM (72 h).
Cc1ccn2c(C(=O)N3CCN(Cc4cn(-c5ccccc5)nn4)CC3)c(C)nc2c1 has a CC50 of over 100 µM (resazurin).
With COc1cc2nnn(S(=O)(=O)c3ccc(N(C)C)cc3)c2cc1OC the IC50 was 55 µM (XTT; 72 h).
With CCOP(=O)(OCC)[C@@H]1C[C@H](n2cc(-c3ccccn3)nn2)ON1C the CC50 was over 250 µM (72 h).
The CC50 of CCCCCCCCCc1cn(CCN2CCN(C(=O)c3c(C)nc4cc(C)ccn34)CC2)nn1 is reported as 62.7 µM (resazurin).
COc1ccc(S(=O)(=O)Nc2cc(C#N)ccc2OS(=O)(=O)c2ccc(OC)cc2)cc1 has an IC50 of 77 µM (XTT; 72 h).
CCCCCCCCCc1cn(CCN2CCN(C(=O)c3c(C)nc4ccc(Cl)cn34)CC2)nn1 has a CC50 of over 100 µM (resazurin).
With COc1ccc(OC)c(NS(=O)(=O)c2ccc(OC)c([N+](=O)[O-])c2)c1 the IC50 was over 100 µM (XTT; 72 h).
CCOP(=O)(OCC)[C@@H]1C[C@H](n2cc(C(=O)OC)nn2)ON1C (relative stereo) has a CC50 of over 250 µM (72 h).
COc1cc(NS(=O)(=O)c2ccc([N+](=O)[O-])cc2)cc(OC)c1 gave an IC50 of over 100 µM (XTT; 72 h).
CCOP(=O)(OCC)[C@@H]1C[C@@H](n2cc(Cn3ccc(NC(C)=O)nc3=O)nn2)ON1C (racemic) gave a CC50 of over 250 µM (72 h).
With Cc1nc2ccc(Cl)cn2c1C(=O)N1CCN(Cc2cn(-c3cccc([N+](=O)[O-])c3)nn2)CC1 the CC50 was over 100 µM (resazurin).
COc1ccc(NS(=O)(=O)c2ccc(N)cc2)cc1OC has an IC50 of over 100 µM (XTT; 72 h).
